Like-named read-outs stand apart in the source and are kept apart here. Marks after values point to notes of the source that are not given here.

Assay [1] concerns the target T1, COX‐2 (Canis lupus familiaris, UniProt Q8SPQ9).
T1 sequence (Q8SPQ9 18-604): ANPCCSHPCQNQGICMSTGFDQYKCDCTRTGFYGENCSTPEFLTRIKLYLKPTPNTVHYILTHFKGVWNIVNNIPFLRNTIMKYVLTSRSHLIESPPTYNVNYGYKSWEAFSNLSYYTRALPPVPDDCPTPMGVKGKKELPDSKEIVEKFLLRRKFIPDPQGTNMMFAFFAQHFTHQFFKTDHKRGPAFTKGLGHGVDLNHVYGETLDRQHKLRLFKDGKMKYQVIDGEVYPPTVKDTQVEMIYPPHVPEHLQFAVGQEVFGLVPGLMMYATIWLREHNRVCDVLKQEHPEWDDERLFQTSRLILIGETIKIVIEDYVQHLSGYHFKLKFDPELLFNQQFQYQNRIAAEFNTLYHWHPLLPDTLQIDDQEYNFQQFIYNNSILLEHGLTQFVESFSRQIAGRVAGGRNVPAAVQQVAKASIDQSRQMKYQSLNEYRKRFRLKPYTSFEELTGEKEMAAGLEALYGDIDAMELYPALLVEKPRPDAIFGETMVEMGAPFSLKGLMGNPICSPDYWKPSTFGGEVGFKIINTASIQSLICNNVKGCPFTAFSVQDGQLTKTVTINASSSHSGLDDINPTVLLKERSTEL
The format is cell-based, dog. In outline: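 Citrated blood from three male and three female Beagles was held 4–6 h at ca 2–8°C. Duplicates received test compound at final 100, 30, 10, 3, 1, 0.3, 0.1 or 0 µM (one enantiomer max 30 µM; 0.4% DMSO) with LPS 1 µg/ml final, for 24 h at ca 37°C with orbital agitation. Plasma PGE2 was measured by ELISA (1:1000). Per-dog Hill fits gave IC50 and gamma; IC20/IC80 were derived.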

In assay [2] the test system is PGE2 formation in gastric mucosa. To be noted: rat carrageenan model, dose of 40 mg/kg; ref Iñiguez et al. (2010); cited from earlier work.
Assay [3] concerns COX‐1/COX‐2. Nature of the assay: Selectivity for COX‐2 inhibition. In kind it is cell-based. To be noted: dog whole blood, not corrected for blood cell partitioning. The essentials:
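Selectivity was the quotient of mean IC50 values (six Beagles each) from two canine whole blood assays. One was clotting-induced TXB2 (COX-1; unanticoagulated blood, 1 h, ca 37°C). The other was LPS-induced PGE2 (COX-2; citrated blood, 1 µg/ml LPS, 24 h). Both were read by ELISA and Hill-fitted. IC50 ratios were tested by paired t test, and compounds by one-way ANOVA/Tukey.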

Assay [4] has as its target T2, COX‐1 (Canis lupus familiaris, UniProt Q8HZR1).
T2 sequence (Q8HZR1 28-603): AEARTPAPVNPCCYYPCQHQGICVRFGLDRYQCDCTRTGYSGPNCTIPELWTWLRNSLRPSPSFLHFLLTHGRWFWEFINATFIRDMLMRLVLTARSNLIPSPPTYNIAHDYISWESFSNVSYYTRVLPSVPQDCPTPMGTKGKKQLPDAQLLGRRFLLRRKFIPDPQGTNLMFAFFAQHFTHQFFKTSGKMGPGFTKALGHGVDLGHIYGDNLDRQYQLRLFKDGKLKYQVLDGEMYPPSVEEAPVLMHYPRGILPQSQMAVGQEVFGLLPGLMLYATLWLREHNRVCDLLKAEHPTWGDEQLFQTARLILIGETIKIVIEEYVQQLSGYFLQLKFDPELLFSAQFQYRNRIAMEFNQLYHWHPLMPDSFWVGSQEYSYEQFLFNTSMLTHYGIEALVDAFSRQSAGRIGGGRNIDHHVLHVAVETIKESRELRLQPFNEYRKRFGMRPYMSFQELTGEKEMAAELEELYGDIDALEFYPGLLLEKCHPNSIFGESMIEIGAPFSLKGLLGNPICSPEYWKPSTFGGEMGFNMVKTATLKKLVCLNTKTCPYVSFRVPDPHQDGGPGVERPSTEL
In kind it is cell-based, dog. To be noted: Hill equation fit of TXB2 formation; mean of six dogs. In outline:
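Whole blood from six male Beagles was drawn without anticoagulant and used at once. Duplicate incubations received test compound at final 500, 300, 100, 30, 10, 3, 1 or 0 µM (0.4% v/v DMSO) plus PBS, for 1 h at ca 37°C with gentle shaking. Serum TXB2 was measured by ELISA (1:3000, 412 nm). Per-dog 4-parameter Hill fits gave IC50 and gamma, and IC20/IC80 were calculated from these.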

Assay [5] relates to COX‐1/COX‐2. To be noted: cited from earlier work.
Setting [6] is: whole blood concentration, not corrected for blood cell partitioning.
The mark [7] stands for this setting: ref King et al., 2010, McCann et al., 2004.

With `NS(=O)(=O)c1ccc(N2N=C(C(F)(F)F)C[C@@H]2c2ccc(F)cc2F)cc1` [(R)‐(+)‐Enflicoxib], in assay [1] (setting [6]), the “IC50 for COX‐2 inhibition expressed as blood level” value was greater than 12 µg/mL and the “IC80 for COX‐2 inhibition expressed as blood level” value is greater than 12 µg/mL.
For the compound `NS(=O)(=O)c1ccc(N2N=C(C(F)(F)F)C[C@H]2c2ccc(F)cc2F)cc1` [(S)‐(‐)‐Enflicoxib], the “inhibition of PGE2 formation in gastric mucosa” value in assay [2] was 18%. Also, the “Ratio IC50 (COX‐1/COX‐2)” value in assay [3] is recorded as 3.77‡. In addition, the “Gamma (sigmoidicity factor), COX‐1” value in assay [4] was found to be 1.8. In addition, in assay [1] (Hill equation fit of PGE2 formation, mean of six dogs), the “Gamma (sigmoidicity factor), COX‐2” value is 2.7.
As to `CC(C(=O)O)c1ccc2c(c1)[nH]c1ccc(Cl)cc12` (stereo not shown) [carprofen], in assay [5] (ref Briedeau et al., 2001), the “COX‐2 selectivity ratio” value was roughly 6.5.
With `COc1ccc(-c2cc(C(F)F)nn2-c2ccc(S(N)(=O)=O)cc2)cc1F` [deracoxib], the “COX‐2 selectivity ratio” value in assay [5] (setting [7]) was 48.5.
`CC1(C)OC(=O)C(OCC2CC2)=C1c1ccc(S(C)(=O)=O)cc1` [firocoxib]: the “COX‐2 selectivity ratio” value in assay [5] (setting [7]) was 384.
For `CCc1ccc(Nc2c(F)c(F)cc(F)c2F)c(CC(=O)O)c1` [robenacoxib], in assay [5] (setting [7]), the “COX‐2 selectivity ratio” value is recorded as 129.

Source of the values: paper PMC9306928 (Journal of Veterinary Pharmacology and Therapeutics, 2022).
